In ChEMBL document CHEMBL2407079, “Potent DGAT1 Inhibitors in the Benzimidazole Class with a Pyridyl-oxy-cyclohexanecarboxylic Acid Moiety” (ACS Med Chem Lett, 2013):

Legend:
[1] = target: T1, Diacylglycerol O-acyltransferase 1 (Mus musculus, UniProt Q9Z2A7); assay: Inhibition of mouse DGAT1
T1 sequence (Q9Z2A7 whole entry): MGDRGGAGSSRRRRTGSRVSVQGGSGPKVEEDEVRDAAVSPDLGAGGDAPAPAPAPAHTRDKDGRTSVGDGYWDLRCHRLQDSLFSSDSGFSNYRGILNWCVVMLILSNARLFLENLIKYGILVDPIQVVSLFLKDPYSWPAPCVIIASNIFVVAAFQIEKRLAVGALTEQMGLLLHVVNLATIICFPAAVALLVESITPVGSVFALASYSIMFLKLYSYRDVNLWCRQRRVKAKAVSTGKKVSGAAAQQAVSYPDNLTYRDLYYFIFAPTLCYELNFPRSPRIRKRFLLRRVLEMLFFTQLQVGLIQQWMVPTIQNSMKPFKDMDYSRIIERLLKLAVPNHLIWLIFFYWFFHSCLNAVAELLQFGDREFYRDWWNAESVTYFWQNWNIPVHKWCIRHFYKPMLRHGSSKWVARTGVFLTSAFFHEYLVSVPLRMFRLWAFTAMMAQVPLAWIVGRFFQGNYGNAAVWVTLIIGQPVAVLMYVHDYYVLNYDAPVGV

[2] = target: T2, Diacylglycerol O-acyltransferase 1 (Homo sapiens, UniProt O75907); assay: Inhibition of human DGAT1
T2 sequence (O75907 whole entry): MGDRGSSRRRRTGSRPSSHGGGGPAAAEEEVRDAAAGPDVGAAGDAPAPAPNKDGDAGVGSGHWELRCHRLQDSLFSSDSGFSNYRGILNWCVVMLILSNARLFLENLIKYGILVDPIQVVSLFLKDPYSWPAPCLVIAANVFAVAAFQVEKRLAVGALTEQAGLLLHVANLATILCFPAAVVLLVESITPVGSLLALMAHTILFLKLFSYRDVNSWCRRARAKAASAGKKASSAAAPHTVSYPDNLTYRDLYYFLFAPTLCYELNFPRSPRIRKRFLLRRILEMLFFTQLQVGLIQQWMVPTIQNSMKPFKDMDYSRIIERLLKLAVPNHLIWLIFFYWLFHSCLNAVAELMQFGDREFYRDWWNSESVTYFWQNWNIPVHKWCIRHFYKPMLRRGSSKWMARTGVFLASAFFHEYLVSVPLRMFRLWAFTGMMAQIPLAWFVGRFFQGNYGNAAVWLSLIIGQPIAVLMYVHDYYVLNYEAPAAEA

[3] = Lipophilicity, log D of the compound by HPLC analysis; format: physicochemical
Mus musculus = assay: Reduction in triglyceride excursion in mouse at 10 mg/kg, po measured at 18 hrs by lipid tolerance test; format: functional; design: scale not given: the % may be the effect or the level left
Procedure, shortened: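 Mouse lipid tolerance test. Oral dose of 10 mg/kg as a suspension in 0.5% methylcellulose; triglyceride reduction read at 18 h.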

| IC50 [1] | IC50 [2] | logD [3] | SMILES | Activity (Mus musculus) |
| --- | --- | --- | --- | --- |
| 358 nM | 101 nM | – | CS(=O)(=O)c1ccc2nc(-c3ccc(-c4ccc(O[C@H]5CC[C@@H](C(=O)O)CC5)nc4)nc3)[nH]c2c1 | – |
| 1 nM | 1.1 nM | 1.8 | O=C(O)C[C@H]1CC[C@H](c2ccc(-c3ccc(-c4nc5cc(Cl)ccc5[nH]4)cn3)cc2)CC1 | – |
| 4.6 nM | 3.9 nM | – | O=C(O)[C@H]1CC[C@@H](Oc2ccc(-c3ccc(-c4nc5ccc(OC(F)(F)F)cc5[nH]4)cn3)cn2)CC1 | – |
| 2.2 nM | 1.7 nM | 1.62 | O=C(O)[C@H]1CC[C@@H](Oc2ccc(-c3ccc(-c4nc5cc(C(F)(F)F)ccc5[nH]4)cn3)cn2)CC1 | 84% |
| 2.8 nM | 3.5 nM | 1.97 | O=C(O)C[C@H]1CC[C@H](c2ccc(-c3ccc(-c4nc5ccc(C(F)(F)F)cc5[nH]4)cn3)cc2)CC1 | – |
